In ChEMBL document CHEMBL3797147, “Nitric oxide production inhibition and mechanism of phenanthrene analogs in lipopolysaccharide-stimulated RAW264.7 macrophages” (Bioorg Med Chem Lett, 2016):
Active and inactive are the calls of the source. The calls are words filed in the database; no cut-off is given here.

How the values were obtained:
RAW264.7 [1] = experiment: Anti-inflammatory activity in mouse RAW264.7 cells assessed as LPS-induced nitric oxide production level at 50 uM pre-incubated for 2 hrs before LPS stimulation for 24 hrs by Griess assay relative to untreated control; format: functional
How it was run: (§1)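 Cells pretreated with compound at various concentrations for 2 h, then LPS 0.5 µg/mL added for 24 h; nitrite in medium read with Griess reagent; means ± SD of triplicates.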

[2] = Cytotoxicity against mouse RAW264.7 cells assessed as cell viability at 50 uM incubated for 24 hrs by Alamar-Blue assay; format: cell-based; conditions: read-out: Activity
RAW264.7 [3] = experiment: Anti-inflammatory activity in mouse RAW264.7 cells assessed as reduction in LPS-induced nitric oxide production level pre-incubated for 2 hrs before LPS stimulation for 24 hrs by Griess assay relative to untreated control; format: functional, cell-based; how it was run: as §1
RAW264.7 [4] = experiment: Inhibition of LPS-induced IL-6 mRNA expression in mouse RAW264.7 cells at 10 uM pre-incubated for 2 hrs before LPS stimulation for 24 hrs by qRT-PCR method; format: functional, cell-based
How it was run: (§2)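 Cells in 6-well plates pretreated (1, 10, 50 µM; BAY 11-7082 10 µM reference) 2 h before LPS 0.5 µg/mL for 24 h; IL-1b and IL-6 mRNA by qRT-PCR against GAPDH; mean ± SD of three experiments in triplicate.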

RAW264.7 [5] = experiment: Inhibition of LPS-induced IL-1beta mRNA expression in mouse RAW264.7 cells at 10 uM pre-incubated for 2 hrs before LPS stimulation for 24 hrs by qRT-PCR method; format: functional, cell-based; how it was run: as §2
RAW264.7 [6] = experiment: Anti-inflammatory activity in mouse RAW264.7 cells assessed as LPS-induced nitric oxide production level at 10 uM pre-incubated for 2 hrs before LPS stimulation for 24 hrs by Griess assay relative to untreated control; format: functional; how it was run: as §1
RAW264.7 [7] = experiment: Inhibition of LPS-induced iNOS mRNA expression in mouse RAW264.7 cells at 10 uM pre-incubated for 2 hrs before LPS stimulation for 24 hrs by qRT-PCR method; format: functional, cell-based
How it was run: (§3)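 Cells pretreated with compound or 10 µM BAY 11-7082 for 2 h, then LPS 0.5 µg/mL for 24 h; total RNA extracted, iNOS mRNA by qRT-PCR normalised to GAPDH.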

RAW264.7 [8] = experiment: Inhibition of LPS-induced IL-1beta mRNA expression in mouse RAW264.7 cells pre-incubated for 2 hrs before LPS stimulation for 24 hrs by qRT-PCR method; format: functional, cell-based; how it was run: as §2
[9] = molecular target: T1, NF-kappa-B inhibitor alpha (Mus musculus) (UniProt Q9Z1E3); experiment: Inhibition of LPS-induced IkappaB-alpha phosphorylation in mouse RAW264.7 cells at 1 to 50 uM pre-incubated before LPS stimulation for 5 mins by Western blotting method
T1 sequence (whole entry): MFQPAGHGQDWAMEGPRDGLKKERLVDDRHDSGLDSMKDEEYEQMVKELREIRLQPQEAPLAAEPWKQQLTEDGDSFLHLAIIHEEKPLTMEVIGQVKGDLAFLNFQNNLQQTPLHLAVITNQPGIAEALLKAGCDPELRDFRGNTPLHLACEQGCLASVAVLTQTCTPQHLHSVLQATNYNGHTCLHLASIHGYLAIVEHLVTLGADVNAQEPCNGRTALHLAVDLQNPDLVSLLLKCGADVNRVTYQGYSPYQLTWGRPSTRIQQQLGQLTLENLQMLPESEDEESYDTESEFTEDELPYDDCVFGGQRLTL

RAW264.7 [10] = experiment: Inhibition of LPS-induced iNOS protein expression in mouse RAW264.7 cells pre-incubated for 2 hrs before LPS stimulation for 24 hrs by Western blotting method; format: functional, cell-based
How it was run: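 Cells in 6-well plates pretreated (1, 10, 50 µM; BAY 11-7082 10 µM) for 2 h, LPS 0.5 µg/mL 24 h; lysates immunoblotted with anti-iNOS, GAPDH loading control.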

[11] = molecular target: MAP kinase p38 (Mus musculus) (UniProt P47811+O08911+Q9WUI1+Q9Z1B7); experiment: Inhibition of LPS-induced p38 MAPK phosphorylation in mouse RAW264.7 cells at 1 to 50 uM pre-incubated for 2 hrs before LPS stimulation for 30 min by Western blotting method
[12] = molecular target: T1, NF-kappa-B inhibitor alpha (Mus musculus); experiment: Inhibition of LPS-induced IkappaB-alpha degradation in mouse RAW264.7 cells at 1 to 50 uM pre-incubated before LPS stimulation for 5 mins by Western blotting method
RAW264.7 [13] = experiment: Inhibition of LPS-induced IL-6 mRNA expression in mouse RAW264.7 cells pre-incubated for 2 hrs before LPS stimulation for 24 hrs by qRT-PCR method; format: functional, cell-based; how it was run: as §2
JNK1/JNK2 (Mus musculus) = JNK1/JNK2 (Mus musculus) (UniProt Q91Y86+Q9WTU6); experiment: Inhibition of LPS-induced JNK1/2 MAPK phosphorylation in mouse RAW264.7 cells at 1 to 50 uM pre-incubated for 2 hrs before LPS stimulation for 30 mins by Western blotting method
[14] = molecular target: RAC-alpha serine/threonine-protein kinase (Mus musculus) (UniProt P31750); experiment: Inhibition of LPS-induced AKT phosphorylation in mouse RAW264.7 cells at 1 to 50 uM pre-incubated for 30 mins before LPS stimulation for 30 mins by Western blotting method
RAW264.7 [15] = experiment: Inhibition of LPS-induced IL-6 protein expression in mouse RAW264.7 cells at 1 to 50 uM pre-incubated for 2 hrs before LPS stimulation for 24 hrs by ELISA
[16] = molecular target: Mitogen-activated protein kinase 1 and 3 (ERK2 and ERK1) (Mus musculus) (UniProt P63085+Q63844); experiment: Inhibition of LPS-induced ERK1/2 MAPK phosphorylation in mouse RAW264.7 cells at 1 to 50 uM pre-incubated for 2 hrs before LPS stimulation for 30 mins by Western blotting method
RAW264.7 [17] = experiment: Inhibition of LPS-induced iNOS mRNA expression in mouse RAW264.7 cells pre-incubated for 2 hrs before LPS stimulation for 24 hrs by qRT-PCR method; format: functional, cell-based; how it was run: as §3

Sequence of RAC-alpha serine/threonine-protein kinase (Mus musculus) (P31750 whole entry): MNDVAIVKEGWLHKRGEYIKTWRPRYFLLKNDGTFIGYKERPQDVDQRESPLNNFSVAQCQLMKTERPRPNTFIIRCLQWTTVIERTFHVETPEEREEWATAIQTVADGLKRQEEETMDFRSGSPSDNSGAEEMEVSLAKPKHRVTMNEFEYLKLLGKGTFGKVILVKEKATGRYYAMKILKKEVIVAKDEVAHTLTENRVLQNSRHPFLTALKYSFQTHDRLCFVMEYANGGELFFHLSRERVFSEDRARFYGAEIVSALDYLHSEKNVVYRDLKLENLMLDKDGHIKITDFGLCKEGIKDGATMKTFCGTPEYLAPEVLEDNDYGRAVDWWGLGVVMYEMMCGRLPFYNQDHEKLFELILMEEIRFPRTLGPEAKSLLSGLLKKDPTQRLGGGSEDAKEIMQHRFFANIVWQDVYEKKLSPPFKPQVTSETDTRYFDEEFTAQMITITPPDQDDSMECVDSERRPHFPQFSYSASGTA
Sequence of Mitogen-activated protein kinase 1 and 3 (ERK2 and ERK1) (Mus musculus) (P63085 whole entry, looked up): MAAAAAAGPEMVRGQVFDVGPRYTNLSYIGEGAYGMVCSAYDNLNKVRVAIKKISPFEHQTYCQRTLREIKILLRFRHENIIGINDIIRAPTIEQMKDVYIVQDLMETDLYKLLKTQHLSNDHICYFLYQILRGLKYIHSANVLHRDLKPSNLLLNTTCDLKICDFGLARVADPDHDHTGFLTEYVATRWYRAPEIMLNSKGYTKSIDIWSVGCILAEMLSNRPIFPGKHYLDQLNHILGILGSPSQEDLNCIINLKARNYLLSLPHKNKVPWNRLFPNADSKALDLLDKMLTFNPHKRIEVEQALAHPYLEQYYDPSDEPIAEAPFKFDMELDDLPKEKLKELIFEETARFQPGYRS
Sequence of Mitogen-activated protein kinase 1 and 3 (ERK2 and ERK1) (Mus musculus) (Q63844 whole entry, looked up): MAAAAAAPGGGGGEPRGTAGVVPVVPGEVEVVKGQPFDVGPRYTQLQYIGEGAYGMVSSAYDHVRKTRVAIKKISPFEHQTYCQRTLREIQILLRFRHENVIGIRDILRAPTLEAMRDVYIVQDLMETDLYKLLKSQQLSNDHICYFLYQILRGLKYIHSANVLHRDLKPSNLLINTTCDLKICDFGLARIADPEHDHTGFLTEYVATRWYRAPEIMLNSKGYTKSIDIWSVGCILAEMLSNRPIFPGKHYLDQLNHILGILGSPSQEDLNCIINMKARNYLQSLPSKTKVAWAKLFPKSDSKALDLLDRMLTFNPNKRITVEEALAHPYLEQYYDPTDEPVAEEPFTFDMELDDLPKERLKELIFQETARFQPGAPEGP
Sequence of JNK1/JNK2 (Mus musculus) (Q91Y86 whole entry, looked up): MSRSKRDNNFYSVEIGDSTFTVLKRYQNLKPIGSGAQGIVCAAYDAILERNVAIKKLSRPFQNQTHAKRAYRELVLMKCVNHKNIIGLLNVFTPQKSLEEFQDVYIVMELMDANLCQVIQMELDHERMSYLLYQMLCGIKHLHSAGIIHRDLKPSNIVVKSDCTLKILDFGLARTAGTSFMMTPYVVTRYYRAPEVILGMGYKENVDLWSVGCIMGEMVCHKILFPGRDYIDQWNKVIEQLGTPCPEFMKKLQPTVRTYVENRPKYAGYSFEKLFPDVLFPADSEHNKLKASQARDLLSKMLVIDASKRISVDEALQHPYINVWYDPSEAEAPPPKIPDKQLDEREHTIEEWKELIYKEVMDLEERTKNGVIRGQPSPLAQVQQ
Sequence of JNK1/JNK2 (Mus musculus) (Q9WTU6 whole entry, looked up): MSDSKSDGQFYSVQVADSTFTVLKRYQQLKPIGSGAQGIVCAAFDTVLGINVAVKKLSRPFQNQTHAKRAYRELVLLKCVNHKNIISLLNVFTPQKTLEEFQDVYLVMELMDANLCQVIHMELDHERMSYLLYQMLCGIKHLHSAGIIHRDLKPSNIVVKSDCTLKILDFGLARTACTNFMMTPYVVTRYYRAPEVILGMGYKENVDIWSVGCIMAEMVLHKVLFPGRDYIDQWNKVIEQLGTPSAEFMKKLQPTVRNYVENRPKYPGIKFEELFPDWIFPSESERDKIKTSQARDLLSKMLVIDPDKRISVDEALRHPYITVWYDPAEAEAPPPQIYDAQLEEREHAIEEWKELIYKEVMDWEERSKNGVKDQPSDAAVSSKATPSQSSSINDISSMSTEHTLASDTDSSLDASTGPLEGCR

Row | SMILES | Activity (RAW264.7 [1]) | viability at 24 h, 50 µM [2] | also measured
1 | CCN(CC)C(=O)/C(=C/c1ccc(OC)c(OC)c1)c1ccc(OC)c(OC)c1 | 92.7% | 111% | 
2 | COc1ccc(/C=C(/C(=O)O)c2ccc(OC)c(OC)c2)cc1OC | 64.3% | 121% | 
3 | COC(=O)c1cc2cc(OC)ccc2c2cc(OC)c(OC)cc12 | 48.8% | 99.3% | 
4 | COc1cc2cc(C(=O)O)c3cc(OC)c(OC)cc3c2cc1OC | 78.2% | 101% | 
5 | COC(=O)/C(=C/c1ccc(OC)c(OC)c1)c1ccc(OC)cc1 | 45.5% | 66.7% | IC50 (RAW264.7 [3]): 37.3 µM
6 | COc1ccc(/C=C(\C(=O)O)c2ccc(OC)c(OC)c2)cc1OC | 120.7% | 106% | 
7 | COC(=O)c1cc2cc(OC)c(OC)cc2c2cc(OC)c(OC)cc12 | 45.3% | 101% | 
8 | COC(=O)/C(=C/c1ccc2c(c1)OCO2)c1ccc(OC)c(OC)c1 | 109.2% | 88% | 
9 | COC(=O)/C(=C/c1cccc(OC)c1)c1ccc(OC)c(OC)c1 | 84.6% | 76.5% | 
10 | COc1ccc(/C=C(\C#N)c2ccc(OC)c(OC)c2)cc1OC | 46.7% | 96.7% | 
11 | COC(=O)c1cc2cc(OC)c(OC)cc2c2cc(OC)ccc12 | 83% | 99.7% | 
12 | COc1cc2cc(C#N)c3cc(OC)c(OC)cc3c2cc1OC | 108.8% | 102% | 
13 | COc1cc2c(C(=O)O)cc3cc4c(cc3c2cc1OC)OCO4 | 53.1% | 107% | 
14 | CCN(CC)C(=O)c1cc2cc(OC)c(OC)cc2c2cc(OC)c(OC)cc12 | 39.8% | 94.7% | IC50 (RAW264.7 [3]): 20.3 µM
15 | COC(=O)/C(=C\c1ccc2c(c1)OCO2)c1ccc(OC)c(OC)c1 | 79% | 56.1% | 
16 | COc1ccc(/C(=C\c2ccc3c(c2)OCO3)C(=O)O)cc1OC | 86% | 123% | 
17 | COC(=O)/C(=C\c1ccc(OC)c(OC)c1)c1ccc(OC)c(OC)c1 | 98.7% | 91.1% | 
18 | COC(=O)c1cc2cc3c(cc2c2cc(OC)c(OC)cc12)OCO3 | 75% | 101% | 
19 | COc1ccc(/C(=C/c2ccc3c(c2)OCO3)C(=O)O)cc1OC | 106.9% | 103% | 
20 | Cc1ccc(S(=O)(=O)/C=C/C#N)cc1 |  |  | inhibition (RAW264.7 [4]): Active; inhibition (RAW264.7 [5]): Active; Activity (RAW264.7 [6]): 1.2%; inhibition (RAW264.7 [7]): Active
21 | COC(=O)/C(=C/c1ccc(OC)c(OC)c1)c1ccc(OC)c(OC)c1 | 3.9% | 114% | IC50 (RAW264.7 [3]): 5.05 µM; inhibition (RAW264.7 [8]): Dose-dependent effect; inhibition [9]: Active; inhibition (RAW264.7 [10]): Dose-dependent effect; inhibition [11]: Active; inhibition [12]: Active; inhibition (RAW264.7 [13]): Dose-dependent effect; inhibition (JNK1/JNK2 (Mus musculus)): inactive; inhibition [14]: Active; inhibition (RAW264.7 [15]): Active; inhibition [16]: inactive; inhibition (RAW264.7 [17]): Dose-dependent effect
